For data set [1], the system named is AML cell lines. Kind of data set: CellTiter-Glo cell viability across the cell line panel. The note with it: for sensitivity of the Val-boroPro-sensitive AML cell lines to the compound: cell viability relative to DMSO; for sensitivity of the Val-boroPro-sensitive AML cell lines to the compound / reduction in cell viability: 48 h. The format is cell-based, human. In general terms: Cellular ATP, detected with luciferase, serves as a proxy for viable cell number.

The subject of data set [2] is caspase-1 knockout OCI-AML2, MV4;11 and THP-1 cells. Kind of data set: Cell viability of caspase-1 knockout cells. The format is cell-based, human.
Data set [3] deals with THP-1 or MV4;11 cells. Kind of data set: LDH release with Val-boroPro plus bortezomib. The format is cell-based, human. Conditions: bortezomib 100 nM with Val-boroPro 2 μM, 6 h. On the technique in general: LDH leaks from cells whose membrane has failed.
In data set [4] the test system is AML cell lines. Conditions: cited from earlier work.
Data set [5] concerns K562 cells. Kind of data set: CellTiter-Glo cell viability assay. It is filed as cell-based, human.
In data set [6] the test system is HEK 293T cells. In words: CellTiter-Glo cell viability assay. The format is cell-based, human. Conditions: HEK293T.
Data set [7] deals with non-AML cell lines. In words: CellTiter-Glo cell viability across the cell line panel. The format is cell-based, human. Summed up: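 Cells were dispensed at 2000 cells/well in 25 μL of medium, and compound was added by pintool. MV4;11 and RS4;11 were incubated 22 h and all other lines 46 h, at 37 °C. Plates were equilibrated to room temperature, then CellTiter-Glo was added, with 2 min orbital shaking and 10 min at room temperature. Luminescence is expressed relative to DMSO as mean ± SEM of three biological replicates.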

Data set [8] has as its system NLRP1−/− THP-1 and MV4;11 cells. Kind of data set: LDH release / GSDMD cleavage in NLRP1 knockout cells. The format is cell-based, human.
The subject of data set [9] is CARD8−/− THP-1, MV4;11 and OCI-AML2 cells. In words: LDH release / GSDMD cleavage in CARD8 knockout cells. The format is cell-based, human. The note with it: 2 μM; 24 h OCI-AML2 and MV4;11, 48 h THP-1.
Data set [10] has as its system HEK 293T cells stably expressing hCASP1 and hGSDMD transfected with CARD8. Kind of data set: LDH release from transfected HEK 293T cells. The format is cell-based, human. Conditions: 2 μM, 24 h; CARD8 but not NLRP1 or S297A CARD8. The procedure, abridged:
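HEK 293T cells stably expressed human caspase-1 (hygromycin-selected) and gasdermin D (puromycin-selected) after lentiviral transduction. They were seeded at 0.5 × 10^6/well in DMEM/10% FBS one day before Fugene HD transfection, with total DNA brought to 2 μg with RFP vector; RFP vector alone served as mock. After 24 h, cells got DMSO or 2 μM for a further 24 h. Supernatant LDH was measured (mean ± SEM, three experiments).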

Data set [11] deals with sensitive AML cell lines. Kind of data set: Immunoblotting of GSDMD and PARP cleavage. It is filed as cell-based, human. Conditions: 24 h. For orientation: A western blot detects proteins with antibodies after separation by electrophoresis.
In data set [12] the test system is MV4;11 leukemia cells. In words: Disseminated MV4. The format is in vivo, mouse. The note with it: 20 μg i.p. once daily, 5 days a week for 4 weeks; log-rank test. Summed up: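 Luciferase-expressing MV4;11 cells (1 million, neomycin-selected) were injected into the tail vein of 200 cGy-irradiated 7-week female NSG mice. From day 5, randomized mice (n=9/group) got 100 μL i.p. vehicle (1 mM HCl in PBS, pH 7.4) or 20 μg/100 μL once daily, 5 days/week for 4 weeks. BLI tracked burden. Survival ran from inoculation to moribund state (6/group), analysed by log-rank test.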

Data set [13] concerns CASP1−/− MV4;11 leukemia cells. Kind of data set: Disseminated CASP1−/− MV4. The format is in vivo, mouse. Conditions: 20 μg i.p. once daily, 5 days a week, 3 weeks. The procedure, abridged:
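NSG mice (female, 7 weeks, 200 cGy irradiated) received 1 million luciferase-expressing CASP1−/− MV4;11 cells by tail vein. On day 5 they were randomized (n=9/group) and dosed i.p. with 100 μL vehicle (1 mM HCl in PBS, pH 7.4) or 20 μg/100 μL once daily, 5 days/week. Dosing stopped after 3 weeks. Burden was tracked by bioluminescence; survival to moribund state used all 9 animals.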

A short description of data set [14]: Tolerability in MV4. The note with it: NSG mice, 20 μg i.p., treatment day 23. The format is in vivo, mouse. The procedure, abridged:
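Disseminated MV4;11-Luc NSG model: mice were dosed i.p. with 100 μL vehicle (1 mM HCl/PBS) or 20 μg/100 μL daily, 5 days/week, and weighed daily. After 23 days of dosing, peripheral blood was taken from 3 mice per group, chosen by high, median and low BLI flux. It was analysed for complete blood counts and blood chemistry. Femur, spleen, lung and liver sections were H&E-stained.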

A short description of data set [15]: Evaluation in wild-type C57BL/6J mice. The format is in vivo, mouse. Conditions: 20 μg i.p. The procedure, abridged:
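Female C57BL/6J mice (7 weeks) received vehicle (1 mM HCl/PBS) or 20 μg either once (n=5/group, harvested at 6 h or 24 h) or once daily, 5 days/week for two weeks (10 doses, n=4, harvested 24 h after the last dose). Blood was analysed for complete blood count and blood chemistry.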

Data set [16] relates to primary human cancer AML-10. In words: AML-10 patient-derived xenograft. The format is in vivo, mouse. Conditions: 2 mg/kg, PDX model.
Data set [17] concerns primary AML cells. In words: Primary cancer cell assay. It is filed as cell-based, human. The note with it: 20 µM, 48 h, FACS.
Data set [18] relates to primary T-ALL samples. Kind of data set: Primary cancer cell assay. The format is cell-based, human. Conditions: 20 µM, FACS. Summed up: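 Bone marrow aspirates were strained, Ficoll-separated and ACK-lysed, then frozen; AML samples 1–4 were first passaged in NSG mice. Cells were thawed in IMDM/15% FBS with DNase1 and cultured with 2-mercaptoethanol, G-CSF, SCF, IL-3 and FLT3-ligand. One day later, 100,000 cells/well were treated in triplicate with 20 μM or DMSO for 40 h at 37 °C. Death was scored by flow cytometry (anti-human/anti-mouse CD45, PI or DAPI).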

The test system of data set [19] is primary B-ALL. In words: Primary cancer cell assay. Conditions: 20 µM, 48 h, FACS. It is filed as cell-based, human.
In data set [20] the test system is primary human cord blood CD34+ cells. In words: CellTiter-Glo cell viability assay. The format is cell-based. The note with it: 6 μM, 24 h, Cell Titer Glo. Summed up:
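Human cord blood cells were thawed in IMDM/15% FBS with DNase1 (1 mg/mL). Culture medium was IMDM/10% FBS with TPO, SCF and G-CSF (each 100 ng/mL). Cells were assayed immediately after thawing at 2000 cells/well with pintool compound addition, incubated 22 h at 37 °C, and read by CellTiter-Glo luminescence after 2 min shaking and 10 min at room temperature.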

For data set [21] the following is noted: cited from earlier work.
Data set [22] deals with G-CSF and Cxcl1. Conditions: mice; cited from earlier work.
Data set [23] deals with G-CSF. Conditions: healthy volunteers and cancer patients; cited from earlier work.

Structures are written as SMILES. “Also recorded” adds a separate entry of the source.

For `CC[C@@H](C)[C@H](N)C(=O)N1Cc2ccccc2C1` [L-allo-Ile-isoindoline], in data set [1], the “sensitivity of the Val-boroPro-sensitive AML cell lines to the compound” value is “sensitive”. The “sensitivity of caspase-1 knockout cells” value in [2] is listed as “resistant”.

With `CC(C)C[C@H](NC(=O)[C@H](Cc1ccccc1)NC(=O)c1cnccn1)B(O)O` [bortezomib], the “effect on activation of CARD8 by Val-boroPro (LDH release)” value in data set [3] is listed as “blocks”.

Turning to `N#C[C@@H]1CCCN1C(=O)CNC12CC3CC(CC(O)(C3)C1)C2` [vildagliptin], the “anti-AML cytotoxicity on its own” value in data set [4] is recorded as “did not exhibit any anti-AML cytotoxicity”.

For `CC(C)[C@H](N)C(=O)N1CCC[C@H]1B(O)O` [Val-boroPro], the “cell death after 5 days of treatment” value in data set [5] and in [6] was “no cell death” in each case. Besides, the “reduction in cell viability” value in data set [1] (KG1, THP-1 and NOMO-1) is on record as 40–65%; in data set [1] (MV4;11, OCI-AML2, SET-2, RS4;11 and MOLM-13), greater than 80%. Besides, in data set [1] (Homo sapiens, read-out: IC50 values in sensitive AML cell lines), the IC50 (usually the midpoint of a concentration-inhibition curve) fell in the range of 6 to 206 nM. The “time in which cells died” value in [1] (MV4;11 and OCI-AML2 cells) lay in the range of 1 to 2 days. The “compound treatment required to achieve maximal cell killing” value in [1] (THP-1 and NOMO-1 cells) is on record as 5 days. Further, the “activity against non-AML cell lines tested” value in data set [7] was “no activity”. In addition, the “sensitivity of caspase-1 knockout cells” value in data set [2] is “resistant”. Also, in data set [8], the “pyroptosis in NLRP1−/− cells” value is on record as “induced pyroptosis”. In [9], the “sensitivity of CARD8−/− cells (GSDMD cleavage, cell death)” value is on record as “completely resistant”. The “cytotoxicity in CARD8-expressing HEK 293T cells” value in data set [10] is on record as “sensitive”. Further, the “cleavage of gasdermin D (GSDMD), not PARP” value in data set [11] is reported as “induced cleavage”. Besides, the “median extension in survival” value in [12] worked out at 24.5 days. Further, the “efficacy against CASP1−/− MV4;11 cells in vivo (bioluminescence, survival)” value in [13] is listed as “absolutely no efficacy; also recorded: not statistically different”. Besides, the “effects on peripheral blood cell counts, serum chemistry, body weight” value in data set [14] was “no significant effects”. Also, in [15], the “effects on peripheral blood counts or body weight” value was “no significant effects”. The “weight loss associated with leukemia progression” value in data set [16] is “slowed weight loss”. Further, in data set [17], the “cell death in primary AML samples” value is “sensitive”. Also, in data set [18], the “cell death in primary T-ALL samples” value is reported as “completely resistant”. For the same compound, the “cell death in primary B-ALL” value in data set [19] is reported as “sensitive”. Also, the “cell death in primary CD34+ human cord blood cells” value in [20] is “sensitive”. Besides, the “maximum tolerated dose in humans” value in [21] is “without reaching a maximum tolerated dose”. In addition, the “serum concentrations reached in humans” value in data set [21] is recorded as greater than 100 nM. In addition, the “serum protein levels of several cytokines, including G-CSF and Cxcl1” value in data set [22] was “increases”. Also, the “levels of a number of cytokines, including G-CSF” value in data set [23] is recorded as “elevated”.

For `N[C@@H](CC(=O)N1CCn2c(nnc2C(F)(F)F)C1)Cc1cc(F)c(F)cc1F` [sitagliptin], the “sensitivity of the Val-boroPro-sensitive AML cell lines to the compound” value in data set [1] is reported as “not sensitive”.
